Columns and labels:
[1] = test system: Human immunodeficiency virus 1; assay: Nucleocapsid p7 protein (NCp7) zinc finger domain reactivity was measured by Trp37 fluorescence assay expressed as the average decrease in relative fluorescence units over 30 min; assay type: functional
Summary of the method: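 Recombinant HIV-1 NCp7 (pET3A construct expressed in E. coli BL21); intrinsic fluorescence of Trp37 in the C-terminal zinc finger monitored over 30 min after compound addition. Value is the mean fall in relative fluorescence units per minute across 30 min, taken as a readout of Zn ejection. Dithiane or DIBA-1 served as reference. Where glutathione pretreatment was used, 2 mM compound was held 2 h at 37 °C with 2–8 M excess reduced glutathione, then diluted 40-fold to 50 μM final compound.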

[2] = test system: Human immunodeficiency virus 1; assay: Antiviral activity against HIV-1 infected CEM-SS cells was determined in XTT cytoprotection assay; assay type: functional, organism-based; settings: Human immunodeficiency virus 1, CEM-SS
Summary of the method: (§1)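 CEM-SS cells infected with HIV-1 RF at MOI 0.01, scored by XTT dye-reduction cytoprotection. EC50 is the concentration giving 50% protection of infected cells. IC50 is the concentration causing 50% cytotoxicity (growth inhibition). High test concentration 316 μM.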

[3] = test system: Human immunodeficiency virus 1; assay: Effective antiviral concentration against HIV-1 infected CEM-SS cells; assay type: functional, organism-based; settings: Human immunodeficiency virus 1, CEM-SS; summary of the method: as §1
[4] = target: Human immunodeficiency virus type 1 reverse transcriptase (Human immunodeficiency virus 1, UniProt Q72547); assay: 50% Inhibitory activity against reverse transcriptase; No inhibition at a highest dose of 100 uM
Summary of the method: (§2)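 Top test level 100 μM; IC50 is the concentration inhibiting 50% of the indicated activity, with reference inhibitors run as positive controls. Integrase uses recombinant HIV-1 integrase, scored on 3'-processing and strand transfer. Protease uses recombinant HIV-1 protease cleaving the peptide Ala-Ser-Glu-Asn-Try-Pro-Ile-Val-amide, read by HPLC. Reverse transcriptase uses recombinant HIV-1 RT on rAdT and rCdG template/primers.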

[5] = 50% Inhibitory activity against attachment; No inhibition at a highest dose of 100 uM
[6] = target: Human immunodeficiency virus type 1 integrase (Human immunodeficiency virus 1, UniProt Q7ZJM1); assay: 50% Inhibitory activity against Integrase; No inhibition at a highest dose of 100 uM; summary of the method: as §2
[7] = 50% Inhibitory activity against fusion; No inhibition at a highest dose of 100 uM
[8] = target: Human immunodeficiency virus type 1 protease (Human immunodeficiency virus 1, UniProt Q72874); assay: 50% Inhibitory activity against protease; No inhibition at a highest dose of 100 uM; summary of the method: as §2

Human immunodeficiency virus type 1 integrase, sequence (Q7ZJM1 whole entry, the tested form may be a part): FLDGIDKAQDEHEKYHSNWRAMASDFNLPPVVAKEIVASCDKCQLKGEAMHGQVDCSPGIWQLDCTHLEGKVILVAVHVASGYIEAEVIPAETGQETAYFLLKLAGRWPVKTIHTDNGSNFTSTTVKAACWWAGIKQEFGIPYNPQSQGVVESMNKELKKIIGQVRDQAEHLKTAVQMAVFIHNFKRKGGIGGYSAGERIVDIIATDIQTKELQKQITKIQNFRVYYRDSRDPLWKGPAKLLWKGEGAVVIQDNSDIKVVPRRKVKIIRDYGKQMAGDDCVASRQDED

Compound	Activity [1] [RFU min-1]	IC50 [2] [µM]	EC50 [3] [µM]	Zinc finger reactivity [1] [RFU min-1]	IC50 [4]	IC50 [5]	IC50 [6]	IC50 [7]	IC50 [8]
NS(=O)(=O)c1ccc(NC(=O)CNC(=O)c2ccccc2SSc2ccccc2C(=O)NCC(=O)Nc2ccc(S(N)(=O)=O)cc2)cc1	7.9	17.6	1.6	–	–	–	–	–	–
O=C(CCCC[n+]1ccccc1)Sc1ccccc1C(=O)Nc1ccc(S(=O)(=O)c2ccc(NS(=O)(=O)Cc3ccccc3[N+](=O)[O-])cc2)cc1.[Br-]	0.86	> 316	2.9	–	–	–	–	–	–
NS(=O)(=O)c1ccc(Cn2sc3ccccc3c2=O)cc1	2.7	53.7	13.8	–	–	–	–	–	–
CC(=O)NS(=O)(=O)c1ccc(NC(=O)c2ccccc2SC(=O)CCCCC[n+]2ccccc2)cc1.[Br-]	1.9	69.7	10.5	–	–	–	–	–	–
O=C(CCCC[n+]1ccccc1)Sc1ccccc1C(=O)Nc1ccc(S(=O)(=O)c2ccc([N+](=O)[O-])cc2)cc1.[Br-]	–	> 316	5.5	4.1	No inhibition	No inhibition	No inhibition	–	–
CC(=O)NS(=O)(=O)c1ccc(NC(=O)c2ccccc2SC(=O)CCCCBr)cc1	–	184	3.8	1.8	No inhibition	No inhibition	No inhibition	No inhibition	No inhibition
CC(=O)NS(=O)(=O)c1ccc(NC(=O)c2ccccc2SC(=O)CCCC[n+]2ccccc2)cc1.[Br-]	–	> 316	6.2	3.6	No inhibition	No inhibition	No inhibition	–	No inhibition
CC(=O)Nc1ccc(S(=O)(=O)Nc2ccc(S(=O)(=O)c3ccc(-n4sc5ccccc5c4=O)cc3)cc2)cc1	7.9	188	9.6	–	–	–	–	–	–
CC(=O)NS(=O)(=O)c1ccc(NC(=O)c2ccccc2SC(=O)CCC[n+]2ccccc2)cc1.[Br-]	2.2	175	10.1	–	–	–	–	–	–
CC(=O)Nc1ccc(S(=O)(=O)c2ccc(NC(=O)c3ccccc3SSc3ccccc3C(=O)Nc3ccc(S(=O)(=O)c4ccc(NC(C)=O)cc4)cc3)cc2)cc1	5.9	160	1.5	–	–	–	–	–	–
COc1ccc(C(=O)Sc2ccccc2C(=O)Nc2ccc(S(=O)(=O)NC(C)=O)cc2)cc1	3.5	43.7	2.8	–	–	–	–	–	–
CC(=O)Nc1cccc(S(=O)(=O)c2cccc(NC(=O)c3ccccc3SC(=O)CCCC[n+]3ccccc3)c2)c1.[Br-]	1.1	205	4.9	–	–	–	–	–	–
NS(=O)(=O)c1ccc(CCn2sc3ccccc3c2=O)cc1	2.7	45.5	2	–	–	–	–	–	–
O=C(Nc1ccc(S(=O)(=O)c2ccc(NC(=O)c3ccccc3SSc3ccccc3C(=O)Nc3ccc(S(=O)(=O)c4ccc(NC(=O)c5ccc([N+](=O)[O-])cc5)cc4)cc3)cc2)cc1)c1ccc([N+](=O)[O-])cc1	2.9	> 316	78	–	–	–	–	–	–
COc1ccc(C(=O)Nc2ccc(S(=O)(=O)c3ccc(NC(=O)c4ccccc4SSc4ccccc4C(=O)Nc4ccc(S(=O)(=O)c5ccc(NC(=O)c6ccc(OC)cc6)cc5)cc4)cc3)cc2)cc1	6.9	79.6	3.8	–	–	–	–	–	–
Nc1ccc(S(=O)(=O)c2ccc(NC(=O)c3ccccc3SSc3ccccc3C(=O)Nc3ccc(S(=O)(=O)c4ccc(N)cc4)cc3)cc2)cc1	3.3	> 316	4.3	–	–	–	–	–	–
O=C(Nc1ccc(S(=O)(=O)c2ccc([N+](=O)[O-])cc2)cc1)c1ccccc1SSc1ccccc1C(=O)Nc1ccc(S(=O)(=O)c2ccc([N+](=O)[O-])cc2)cc1	2.9	> 316	12.2	–	–	–	–	–	–
CC(=O)NS(=O)(=O)c1ccc(NC(=O)c2ccccc2SC(=O)CCCC[n+]2cccc(Cl)c2)cc1.[Br-]	0.2	264	54	–	–	–	–	–	–
O=C(CCCCBr)Sc1ccccc1C(=O)Nc1ccc(S(=O)(=O)c2ccc([N+](=O)[O-])cc2)cc1	1	21.7	1.6	–	–	–	–	–	–
Nc1cccc(S(=O)(=O)c2cccc(NC(=O)c3ccccc3SSc3ccccc3C(=O)Nc3cccc(S(=O)(=O)c4cccc(N)c4)c3)c2)c1	0.92	81.5	1	–	–	–	–	–	–
CC(=O)Nc1cccc(S(=O)(=O)c2cccc(NC(=O)c3ccccc3SSc3ccccc3C(=O)Nc3cccc(S(=O)(=O)c4cccc(NC(C)=O)c4)c3)c2)c1	2	59.1	0.62	–	–	–	–	–	–
CC(=O)NS(=O)(=O)c1ccc(NC(=O)c2cccc(NC(=O)CCCl)c2)cc1	3.9	103	38	–	–	–	–	–	–
